ChEMBL document CHEMBL1641579, “Synthesis and biological evaluation of 7-substituted-1-(3-bromophenylamino)isoquinoline-4-carbonitriles as inhibitors of myosin light chain kinase and epidermal growth factor receptor” (Bioorg Med Chem, 2011)

Experiments:
[1] = biological target: Ephrin type-A receptor 2 (Homo sapiens) (UniProt P29317); experiment: Inhibition of EPHA2 assessed as residual activity at 10 uM
How it was run: (§1)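 Kinase panel screen run as a radioactive activity assay at single compound concentration. Score reported as percent activity remaining relative to DMSO controls (100%).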

[2] = biological target: T1, Eukaryotic elongation factor 2 kinase (Homo sapiens) (UniProt O00418); experiment: Inhibition of EF2K assessed as residual activity at 10 uM; how it was run: as §1
T1 sequence (whole entry): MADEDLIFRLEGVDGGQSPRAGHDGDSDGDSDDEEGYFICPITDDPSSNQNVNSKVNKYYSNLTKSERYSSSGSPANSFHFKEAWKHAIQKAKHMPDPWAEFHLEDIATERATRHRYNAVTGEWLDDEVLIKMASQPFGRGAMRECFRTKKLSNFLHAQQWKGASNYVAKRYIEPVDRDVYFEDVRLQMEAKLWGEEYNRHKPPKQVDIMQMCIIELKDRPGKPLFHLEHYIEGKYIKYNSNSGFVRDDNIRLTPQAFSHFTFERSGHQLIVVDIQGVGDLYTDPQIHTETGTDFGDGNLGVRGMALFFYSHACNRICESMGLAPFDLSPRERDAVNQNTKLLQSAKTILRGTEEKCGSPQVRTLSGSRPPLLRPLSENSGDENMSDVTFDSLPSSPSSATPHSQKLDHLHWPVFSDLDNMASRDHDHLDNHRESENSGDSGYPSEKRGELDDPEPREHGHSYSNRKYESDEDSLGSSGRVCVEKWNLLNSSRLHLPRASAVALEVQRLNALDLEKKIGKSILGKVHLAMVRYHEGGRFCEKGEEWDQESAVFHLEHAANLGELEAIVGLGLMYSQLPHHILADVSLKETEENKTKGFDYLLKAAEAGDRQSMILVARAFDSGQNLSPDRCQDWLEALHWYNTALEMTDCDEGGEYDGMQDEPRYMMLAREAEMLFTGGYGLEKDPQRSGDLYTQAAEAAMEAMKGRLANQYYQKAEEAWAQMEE

[3] = biological target: Myosin light chain kinase, smooth muscle (Homo sapiens, UniProt Q15746); experiment: Inhibition of MLCK by HTRF assay
[4] = biological target: Mitogen-activated protein kinase 8 (Homo sapiens) (UniProt P45983); experiment: Inhibition of JNK1 assessed as residual activity at 10 uM; how it was run: as §1
[5] = Inhibition of PKA assessed as residual activity at 10 uM
How it was run: (§2)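 Panel screen by radioactive kinase assay at a single inhibitor concentration. Score is the percent activity remaining relative to DMSO controls (100%).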

[6] = biological target: Ribosomal protein S6 kinase alpha-3 (Homo sapiens) (UniProt P51812); experiment: Inhibition of RSK2 assessed as residual activity at 10 uM; how it was run: as §2
[7] = biological target: Dual specificity tyrosine-phosphorylation-regulated kinase 1A (Homo sapiens) (UniProt Q13627); experiment: Inhibition of DYRK1A assessed as residual activity at 10 uM; how it was run: as §1
[8] = biological target: Casein kinase I isoform alpha (Homo sapiens) (UniProt P48729); experiment: Inhibition of CK1 assessed as residual activity at 10 uM; how it was run: as §1
[9] = biological target: T2, Mitogen-activated protein kinase kinase kinase kinase 2 (Homo sapiens) (UniProt Q12851); experiment: Inhibition of GCK assessed as residual activity at 10 uM; how it was run: as §1
T2 sequence (whole entry): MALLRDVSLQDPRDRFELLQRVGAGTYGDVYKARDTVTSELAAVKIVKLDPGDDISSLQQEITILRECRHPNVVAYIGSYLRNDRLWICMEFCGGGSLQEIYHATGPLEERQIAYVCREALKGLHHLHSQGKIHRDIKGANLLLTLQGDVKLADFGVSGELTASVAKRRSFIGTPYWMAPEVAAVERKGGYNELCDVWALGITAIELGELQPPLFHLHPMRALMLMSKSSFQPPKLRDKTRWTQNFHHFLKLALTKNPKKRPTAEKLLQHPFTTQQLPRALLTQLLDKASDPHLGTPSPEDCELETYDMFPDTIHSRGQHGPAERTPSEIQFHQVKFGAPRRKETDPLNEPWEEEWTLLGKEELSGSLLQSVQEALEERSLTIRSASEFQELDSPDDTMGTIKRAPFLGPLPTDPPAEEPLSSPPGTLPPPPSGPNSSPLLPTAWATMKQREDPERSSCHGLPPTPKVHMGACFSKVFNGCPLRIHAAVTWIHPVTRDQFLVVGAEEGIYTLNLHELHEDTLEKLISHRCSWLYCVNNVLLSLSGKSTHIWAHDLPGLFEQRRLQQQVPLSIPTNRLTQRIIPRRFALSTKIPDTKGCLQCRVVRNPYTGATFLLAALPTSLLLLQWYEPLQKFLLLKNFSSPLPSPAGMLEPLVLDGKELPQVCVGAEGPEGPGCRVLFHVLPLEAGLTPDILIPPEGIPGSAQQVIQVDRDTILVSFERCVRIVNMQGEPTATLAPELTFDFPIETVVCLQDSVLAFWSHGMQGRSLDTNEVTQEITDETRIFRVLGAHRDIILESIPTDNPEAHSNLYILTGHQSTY

[10] = biological target: MAP kinase-interacting serine/threonine-protein kinase 1 (Homo sapiens) (UniProt Q9BUB5); experiment: Inhibition of MNK1 assessed as residual activity at 10 uM; how it was run: as §2
[11] = biological target: Mitogen-activated protein kinase kinase kinase 11 (Homo sapiens) (UniProt Q16584); experiment: Inhibition of MLK3 assessed as residual activity at 10 uM; how it was run: as §2
[12] = biological target: T3, Serine/threonine-protein kinase BRSK2 (Homo sapiens) (UniProt Q8IWQ3); experiment: Inhibition of BRSK2 assessed as residual activity at 10 uM; how it was run: as §1
T3 sequence (whole entry): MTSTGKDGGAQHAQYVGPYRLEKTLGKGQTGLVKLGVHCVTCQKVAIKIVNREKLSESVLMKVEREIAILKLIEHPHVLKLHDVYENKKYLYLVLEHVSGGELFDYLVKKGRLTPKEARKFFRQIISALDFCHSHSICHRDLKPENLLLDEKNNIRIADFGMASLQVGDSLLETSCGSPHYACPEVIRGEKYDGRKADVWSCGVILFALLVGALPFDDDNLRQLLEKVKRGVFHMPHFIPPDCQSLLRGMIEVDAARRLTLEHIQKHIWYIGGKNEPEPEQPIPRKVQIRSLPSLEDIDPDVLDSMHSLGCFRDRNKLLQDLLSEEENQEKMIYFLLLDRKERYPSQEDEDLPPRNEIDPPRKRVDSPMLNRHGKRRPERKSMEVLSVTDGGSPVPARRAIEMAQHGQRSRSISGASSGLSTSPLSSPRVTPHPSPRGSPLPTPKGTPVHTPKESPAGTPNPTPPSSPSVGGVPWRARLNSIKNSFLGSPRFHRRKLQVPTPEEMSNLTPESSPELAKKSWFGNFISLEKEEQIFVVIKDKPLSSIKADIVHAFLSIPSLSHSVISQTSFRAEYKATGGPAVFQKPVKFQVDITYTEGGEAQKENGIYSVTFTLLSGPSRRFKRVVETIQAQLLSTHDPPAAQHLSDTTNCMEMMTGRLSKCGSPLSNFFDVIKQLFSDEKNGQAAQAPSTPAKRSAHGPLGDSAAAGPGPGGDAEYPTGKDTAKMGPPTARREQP

Sequence of Mitogen-activated protein kinase 8 (Homo sapiens) (P45983 whole entry): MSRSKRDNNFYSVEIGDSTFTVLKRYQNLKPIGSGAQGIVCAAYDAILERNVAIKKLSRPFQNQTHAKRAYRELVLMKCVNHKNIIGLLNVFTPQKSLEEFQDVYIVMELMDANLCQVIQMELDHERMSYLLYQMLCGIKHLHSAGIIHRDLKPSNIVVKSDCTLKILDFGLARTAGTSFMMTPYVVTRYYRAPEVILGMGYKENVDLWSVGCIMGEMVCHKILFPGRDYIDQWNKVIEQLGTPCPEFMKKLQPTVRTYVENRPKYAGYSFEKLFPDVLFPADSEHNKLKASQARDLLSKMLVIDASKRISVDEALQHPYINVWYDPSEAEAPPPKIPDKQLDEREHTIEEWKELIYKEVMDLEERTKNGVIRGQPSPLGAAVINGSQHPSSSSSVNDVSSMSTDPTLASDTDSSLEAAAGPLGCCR
Sequence of MAP kinase-interacting serine/threonine-protein kinase 1 (Homo sapiens) (Q9BUB5 whole entry, looked up): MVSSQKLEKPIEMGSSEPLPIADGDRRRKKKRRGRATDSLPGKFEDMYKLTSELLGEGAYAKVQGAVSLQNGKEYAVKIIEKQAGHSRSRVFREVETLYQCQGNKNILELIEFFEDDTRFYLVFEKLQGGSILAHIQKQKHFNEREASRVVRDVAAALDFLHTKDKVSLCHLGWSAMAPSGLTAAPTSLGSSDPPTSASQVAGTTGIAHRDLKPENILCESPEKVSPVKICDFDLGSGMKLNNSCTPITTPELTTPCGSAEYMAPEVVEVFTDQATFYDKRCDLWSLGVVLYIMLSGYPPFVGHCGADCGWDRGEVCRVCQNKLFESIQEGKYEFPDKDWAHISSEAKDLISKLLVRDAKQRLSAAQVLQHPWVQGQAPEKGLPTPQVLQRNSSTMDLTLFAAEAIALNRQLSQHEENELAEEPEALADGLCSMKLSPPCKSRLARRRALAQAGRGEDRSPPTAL
Sequence of Mitogen-activated protein kinase kinase kinase 11 (Homo sapiens) (Q16584 whole entry, looked up): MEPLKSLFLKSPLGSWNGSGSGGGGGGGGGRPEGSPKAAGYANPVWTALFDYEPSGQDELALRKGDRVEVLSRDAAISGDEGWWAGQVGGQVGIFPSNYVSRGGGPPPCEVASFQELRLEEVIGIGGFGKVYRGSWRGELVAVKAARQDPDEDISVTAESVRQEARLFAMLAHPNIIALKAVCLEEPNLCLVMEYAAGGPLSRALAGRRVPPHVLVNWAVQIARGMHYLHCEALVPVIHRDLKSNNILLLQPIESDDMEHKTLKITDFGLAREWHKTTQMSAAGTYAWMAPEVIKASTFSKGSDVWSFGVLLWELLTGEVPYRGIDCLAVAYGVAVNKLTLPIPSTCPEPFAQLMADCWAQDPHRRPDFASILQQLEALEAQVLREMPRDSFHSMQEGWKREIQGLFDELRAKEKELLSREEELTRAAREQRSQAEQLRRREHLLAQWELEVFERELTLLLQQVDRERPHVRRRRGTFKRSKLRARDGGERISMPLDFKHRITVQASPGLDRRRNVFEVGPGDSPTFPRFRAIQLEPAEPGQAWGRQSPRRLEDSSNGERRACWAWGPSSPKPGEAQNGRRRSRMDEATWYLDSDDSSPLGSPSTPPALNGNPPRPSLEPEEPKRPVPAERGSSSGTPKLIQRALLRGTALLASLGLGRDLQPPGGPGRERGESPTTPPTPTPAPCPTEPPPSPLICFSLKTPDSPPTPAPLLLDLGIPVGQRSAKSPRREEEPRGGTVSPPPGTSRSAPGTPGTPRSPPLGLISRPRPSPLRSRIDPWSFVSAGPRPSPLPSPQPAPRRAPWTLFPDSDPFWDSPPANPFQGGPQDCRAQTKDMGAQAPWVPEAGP
Sequence of Myosin light chain kinase, smooth muscle (Q15746 whole entry): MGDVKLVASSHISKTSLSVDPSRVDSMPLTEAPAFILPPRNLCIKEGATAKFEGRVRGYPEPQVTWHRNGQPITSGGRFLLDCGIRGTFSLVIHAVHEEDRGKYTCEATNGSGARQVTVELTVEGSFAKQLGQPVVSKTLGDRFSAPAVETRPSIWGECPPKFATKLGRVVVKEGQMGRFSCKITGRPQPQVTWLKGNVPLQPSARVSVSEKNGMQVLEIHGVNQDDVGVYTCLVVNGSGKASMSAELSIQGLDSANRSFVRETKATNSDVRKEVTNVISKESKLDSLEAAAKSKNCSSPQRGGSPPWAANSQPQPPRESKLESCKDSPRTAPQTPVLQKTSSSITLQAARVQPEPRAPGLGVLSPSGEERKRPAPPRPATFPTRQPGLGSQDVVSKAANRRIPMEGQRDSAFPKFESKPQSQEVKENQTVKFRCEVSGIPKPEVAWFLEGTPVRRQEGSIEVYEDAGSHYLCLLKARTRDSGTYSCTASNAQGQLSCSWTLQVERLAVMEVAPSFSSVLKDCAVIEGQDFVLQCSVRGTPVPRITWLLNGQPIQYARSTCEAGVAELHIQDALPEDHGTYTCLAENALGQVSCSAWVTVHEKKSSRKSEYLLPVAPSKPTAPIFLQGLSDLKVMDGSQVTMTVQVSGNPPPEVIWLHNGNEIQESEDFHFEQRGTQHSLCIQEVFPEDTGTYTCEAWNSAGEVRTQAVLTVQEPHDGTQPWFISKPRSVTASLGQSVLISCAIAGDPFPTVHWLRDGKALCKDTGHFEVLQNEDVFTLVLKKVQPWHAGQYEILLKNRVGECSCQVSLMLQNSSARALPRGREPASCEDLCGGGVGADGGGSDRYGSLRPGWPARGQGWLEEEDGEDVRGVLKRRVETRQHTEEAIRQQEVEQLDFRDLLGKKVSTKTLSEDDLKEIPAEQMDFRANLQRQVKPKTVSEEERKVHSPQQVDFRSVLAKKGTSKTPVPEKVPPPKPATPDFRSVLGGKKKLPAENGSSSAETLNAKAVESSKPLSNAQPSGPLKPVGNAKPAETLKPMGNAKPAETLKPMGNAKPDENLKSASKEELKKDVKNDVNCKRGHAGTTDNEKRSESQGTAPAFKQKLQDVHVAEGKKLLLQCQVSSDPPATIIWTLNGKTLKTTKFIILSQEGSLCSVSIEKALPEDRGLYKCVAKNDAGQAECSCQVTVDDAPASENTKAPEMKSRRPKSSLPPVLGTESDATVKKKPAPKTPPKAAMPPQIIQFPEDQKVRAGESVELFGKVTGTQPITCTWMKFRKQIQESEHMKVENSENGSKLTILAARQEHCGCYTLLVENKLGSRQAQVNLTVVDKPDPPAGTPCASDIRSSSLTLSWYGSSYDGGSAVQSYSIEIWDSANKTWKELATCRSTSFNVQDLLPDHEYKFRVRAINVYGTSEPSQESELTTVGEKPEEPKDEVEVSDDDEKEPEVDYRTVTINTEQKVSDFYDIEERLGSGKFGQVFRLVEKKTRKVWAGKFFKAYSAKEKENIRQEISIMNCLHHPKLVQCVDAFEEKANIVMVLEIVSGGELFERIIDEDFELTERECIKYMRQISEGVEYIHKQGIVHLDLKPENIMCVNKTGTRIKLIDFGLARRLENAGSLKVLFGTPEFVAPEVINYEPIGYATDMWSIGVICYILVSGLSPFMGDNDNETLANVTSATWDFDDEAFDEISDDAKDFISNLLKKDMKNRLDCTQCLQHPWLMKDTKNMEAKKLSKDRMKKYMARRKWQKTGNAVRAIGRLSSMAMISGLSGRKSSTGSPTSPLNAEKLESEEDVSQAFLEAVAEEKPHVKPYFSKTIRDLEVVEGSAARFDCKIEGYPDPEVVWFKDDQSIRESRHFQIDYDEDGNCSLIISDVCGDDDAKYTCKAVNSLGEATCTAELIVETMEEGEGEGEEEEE
Sequence of Casein kinase I isoform alpha (Homo sapiens) (P48729 2-337 limits assumed): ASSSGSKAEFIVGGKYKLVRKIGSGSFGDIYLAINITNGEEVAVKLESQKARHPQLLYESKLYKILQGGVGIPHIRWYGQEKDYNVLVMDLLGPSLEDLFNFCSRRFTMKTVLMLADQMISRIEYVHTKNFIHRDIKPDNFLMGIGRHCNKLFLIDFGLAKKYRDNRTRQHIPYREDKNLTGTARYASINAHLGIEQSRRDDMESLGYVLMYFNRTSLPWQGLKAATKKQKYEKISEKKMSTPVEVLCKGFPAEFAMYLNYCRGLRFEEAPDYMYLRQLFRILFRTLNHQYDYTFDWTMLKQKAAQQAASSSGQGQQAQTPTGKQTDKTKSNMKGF
Sequence of Ephrin type-A receptor 2 (Homo sapiens) (P29317 whole entry): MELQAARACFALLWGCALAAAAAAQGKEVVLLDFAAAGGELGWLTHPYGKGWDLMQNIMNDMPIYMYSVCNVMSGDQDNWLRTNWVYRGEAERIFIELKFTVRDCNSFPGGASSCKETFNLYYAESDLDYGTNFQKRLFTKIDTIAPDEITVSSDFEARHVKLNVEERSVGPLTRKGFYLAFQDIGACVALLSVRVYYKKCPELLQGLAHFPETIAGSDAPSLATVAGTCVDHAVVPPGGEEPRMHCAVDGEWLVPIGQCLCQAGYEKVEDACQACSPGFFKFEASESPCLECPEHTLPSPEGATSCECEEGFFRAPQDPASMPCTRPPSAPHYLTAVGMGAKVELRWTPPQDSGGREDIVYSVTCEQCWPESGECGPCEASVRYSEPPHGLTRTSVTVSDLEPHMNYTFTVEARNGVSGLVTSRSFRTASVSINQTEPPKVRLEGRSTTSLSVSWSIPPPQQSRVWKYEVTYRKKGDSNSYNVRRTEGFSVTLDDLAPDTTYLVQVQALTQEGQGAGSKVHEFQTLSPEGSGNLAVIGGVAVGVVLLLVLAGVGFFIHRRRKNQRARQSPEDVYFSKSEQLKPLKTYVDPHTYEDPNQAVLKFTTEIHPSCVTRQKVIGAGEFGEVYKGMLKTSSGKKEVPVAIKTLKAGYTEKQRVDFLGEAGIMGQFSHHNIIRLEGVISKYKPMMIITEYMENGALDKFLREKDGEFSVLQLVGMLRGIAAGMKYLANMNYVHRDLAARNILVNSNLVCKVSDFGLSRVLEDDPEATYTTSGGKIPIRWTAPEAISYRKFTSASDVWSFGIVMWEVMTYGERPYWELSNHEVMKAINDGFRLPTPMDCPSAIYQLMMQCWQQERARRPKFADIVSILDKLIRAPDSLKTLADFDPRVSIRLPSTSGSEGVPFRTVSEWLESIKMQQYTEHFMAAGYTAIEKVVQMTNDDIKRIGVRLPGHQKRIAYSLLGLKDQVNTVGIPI

Q: Which Activity [1] does the source give for CN(C)C/C=C/C(=O)Nc1ccc2c(C#N)cnc(Nc3cccc(Br)c3)c2c1 here?
A: The Activity was 73%.

Q: What about the Activity [2] of the same compound?
A: The Activity was 88%.

Q: What about the IC50 [3] of the same compound?
A: The IC50 was 23.6 µM.

Q: What about the Activity [4] of the same compound?
A: The Activity was 91%.

Q: And the Activity [5]?
A: Its Activity is 100%.

Q: And the Activity [6]?
A: Its Activity is 87%.

Q: And the Activity [7]?
A: Its Activity is 60%.

Q: What about the Activity [8] of the same compound?
A: The Activity was 88%.

Q: And the Activity [9]?
A: The Activity was 84%.

Q: And the Activity [10]?
A: Its Activity is 61%.

Q: And the Activity [11]?
A: The Activity was 86%.

Q: And the Activity [12]?
A: The Activity was 75%.

Q: For CN1CCN(CCC(=O)Nc2ccc3c(C#N)cnc(Nc4cccc(Br)c4)c3c2)CC1, which Activity [1] is on record?
A: Its Activity is 87%.

Q: And the Activity [2]?
A: The Activity was 47%.

Q: What about the IC50 [3] of the same compound?
A: Its IC50 is 8.7 µM.

Q: What about the Activity [4] of the same compound?
A: Its Activity is 99%.

Q: What about the Activity [5] of the same compound?
A: The Activity was 100%.

Q: And the Activity [6]?
A: Its Activity is 71%.

Q: And the Activity [7]?
A: The Activity was 79%.

Q: What about the Activity [8] of the same compound?
A: Its Activity is 100%.

Q: And the Activity [9]?
A: The Activity was 84%.

Q: And the Activity [10]?
A: The Activity was 95%.

Q: And the Activity [11]?
A: Its Activity is 87%.

Q: What about the Activity [12] of the same compound?
A: Its Activity is 100%.

Q: Which results are given for CN(C)CCCC(=O)Nc1ccc2c(C#N)cnc(Nc3cccc(Br)c3)c2c1?
A: Activity [1]: 84%; Activity [2]: 78%; IC50 [3]: 25.1 µM; Activity [4]: 97%; Activity [5]: 100%; Activity [6]: 82%; Activity [7]: 75%; Activity [8]: 100%; Activity [9]: 80%; Activity [10]: 82%; Activity [11]: 100%; Activity [12]: 75%
